Laboratory results taken from ChEMBL document CHEMBL1155469, “Peptide nucleic acids conjugated to short basic peptides show improved pharmacokinetics and antisense activity in adipose tissue” (J Med Chem, 2010).
Calls of active or inactive are those of the source. No cut-off for these calls is given here.

Columns and labels:
[1] = system: Mus musculus; experiment: Toxicity in Balb/C mouse assessed as change in body weight at 10 to 40 mg/kg, ip administered thrice a week for 2 weeks measured 48 hrs after last dose; format: organism-based; design: dose 10-40 mg/kg, route intraperitoneal; details: in vivo
Summary of the method: (§1)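 Male Balb/c mice, 6–8 wk, n=4/group, received compound i.p. in PBS (10 ul/g) 3x/wk for 2 wk. Body weight was monitored throughout. At 48 h after the last dose, mice were anesthetized with isoflurane and bled by cardiac puncture. Serum AST, ALT, BUN, bilirubin, glucose and triglycerides were compared with the saline group. ALT rise below 2x normal was counted as absent.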

[2] = system: Mus musculus; experiment: Toxicity in Balb/C mouse assessed as change in serum bilirubin levels at 10 to 40 mg/kg, ip administered thrice a week for 2 weeks measured 48 hrs after last dose; format: organism-based; design: dose 10-40 mg/kg, route intraperitoneal; details: in vivo; summary of the method: as §1
[3] = system: Mus musculus; experiment: Toxicity in Balb/C mouse assessed as change in blood urea nitrogen levels at 10 to 40 mg/kg, ip administered thrice a week for 2 weeks measured 48 hrs after last dose; format: organism-based; design: dose 10-40 mg/kg, route intraperitoneal; details: in vivo; summary of the method: as §1
[4] = Drug level in Balb/C mouse adipose tissue at 40 mg/kg, ip administered thrice a week for 2 weeks measured 48 hrs after last dose; format: ADME, organism-based; design: dose 40 mg/kg, route intraperitoneal; details: read-out: Drug uptake
Summary of the method: (§2)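 Male Balb/c mice, 6–8 wk, n=4/group, dosed i.p. in PBS 3x/wk for 2 wk at 40 mg/kg and killed 48 h after the last dose. Liver, kidney and adipose tissue were homogenized in SDS extraction buffer and diluted to 0.2 mg tissue/mL. They were hybridized with a digoxigenin/biotin cutting probe, captured on NeutrAvidin, and digested with nuclease S1. Anti-digoxigenin-AP fluorescence was read and quantified against a 0.1–100 nM standard ladder, in quadruplicate.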

[5] = Drug level in Balb/C mouse liver at 40 mg/kg, ip administered thrice a week for 2 weeks measured 48 hrs after last dose; format: ADME, organism-based; design: dose 40 mg/kg, route intraperitoneal; details: read-out: Drug uptake; summary of the method: as §2
[6] = system: Mus musculus; experiment: Toxicity in Balb/C mouse assessed as change in serum AST levels at 10 to 40 mg/kg, ip administered thrice a week for 2 weeks measured 48 hrs after last dose; format: organism-based; design: dose 10-40 mg/kg, route intraperitoneal; details: in vivo; summary of the method: as §1
[7] = system: Mus musculus; experiment: Toxicity in Balb/C mouse assessed as change in serum ALT levels at 10 to 40 mg/kg, ip administered thrice a week for 2 weeks measured 48 hrs after last dose; format: organism-based; design: dose 10-40 mg/kg, route intraperitoneal; details: in vivo; summary of the method: as §1
[8] = system: Mus musculus; experiment: Toxicity in Balb/C mouse assessed as change in serum triglyceride levels at 10 to 40 mg/kg, ip administered thrice a week for 2 weeks measured 48 hrs after last dose; format: organism-based; design: dose 10-40 mg/kg, route intraperitoneal; details: in vivo; summary of the method: as §1
[9] = system: Mus musculus; experiment: Inhibition of PTEN expression in Balb/C mouse liver at 10 to 40 mg/kg, ip administered thrice a week for 2 weeks measured 48 hrs after last dose by Western blot analysis; format: functional, organism-based
Summary of the method: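 Male Balb/c mice, 6–8 wk, n=4/group, dosed i.p. in PBS 3x/wk for 2 wk and killed 48 h after the last dose. Tissue was homogenized in RIPA buffer with protease inhibitors, and protein was measured by Lowry assay. Lysates were run on 10% PAGE and blotted to PVDF. Blots were probed with rabbit anti-PTEN (1:1000) and HRP anti-rabbit (1:2500), with ECL detection.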

[10] = system: Mus musculus; experiment: Inhibition of PTEN expression in Balb/C mouse kidney at 10 to 40 mg/kg, ip administered thrice a week for 2 weeks measured 48 hrs after last dose
[11] = system: Mus musculus; experiment: Inhibition of PTEN expression in Balb/C mouse white adipose tissue assessed as reduction of full length transcript at 10 to 40 mg/kg, ip administered thrice a week for 2 weeks measured 48 hrs after last dose […]; format: functional, organism-based
[12] = system: Mus musculus; experiment: Toxicity in Balb/C mouse assessed as change in serum glucose levels at 10 to 40 mg/kg, ip administered thrice a week for 2 weeks measured 48 hrs after last dose; format: organism-based; design: dose 10-40 mg/kg, route intraperitoneal; details: in vivo; summary of the method: as §1
[13] = Drug level in Balb/C mouse kidney at 40 mg/kg, ip administered thrice a week for 2 weeks measured 48 hrs after last dose; format: ADME, organism-based; design: dose 40 mg/kg, route intraperitoneal; details: read-out: Drug uptake; summary of the method: as §2
[14] = system: Mus musculus; experiment: Acute toxicity in Balb/C mouse assessed as change in organ weight at 2.5 to 12.5 mg/kg, ip administered BID for 5 days measured 48 hrs after last dose; format: organism-based; design: dose 2.5-12.5 mg/kg, route intraperitoneal; details: in vivo
Summary of the method: (§3)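 Male Balb/c mice aged 6–8 weeks, n=4 per group, dosed i.p. with compound suspended in PBS and filter sterilized, 10 ul/g body weight. Body weight tracked throughout the live phase. Under isoflurane anaesthesia, terminal cardiac-puncture bleed; serum taken for transaminases and other chemistries. Sacrifice by cervical dislocation 48 h after last dose, with liver and spleen weighed at necropsy. Kidneys examined by histopathology.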

[15] = system: Mus musculus; experiment: Acute toxicity in Balb/C mouse assessed as change in serum chemistry at 2.5 to 12.5 mg/kg, ip administered BID for 5 days measured 48 hrs after last dose; format: organism-based; design: dose 2.5-12.5 mg/kg, route intraperitoneal; details: in vivo; summary of the method: as §3
[16] = system: Mus musculus; experiment: Inhibition of PTEN expression in Balb/C mouse liver assessed as increase in mRNA levels at 2.5 to 12.5 mg/kg, ip administered BID for 5 days measured 48 hrs after last dose […]; format: functional, organism-based
Summary of the method: (§4)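 Male Balb/c mice, n=4 per group, dosed i.p. in PBS and sacrificed 48 h after last dose. Liver, kidney and adipose tissue homogenised at once in 4 M guanidine isothiocyanate, 25 mM EDTA, 50 mM Tris-HCl pH 6. RNA purified on columns and run by fluorescence-based quantitative RT-PCR. Target transcript levels normalised to cyclophilin A and expressed relative to saline-treated controls.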

[17] = system: Mus musculus; experiment: Inhibition of PTEN expression in Balb/C mouse kidney assessed as increase in mRNA levels at 2.5 to 12.5 mg/kg, ip administered BID for 5 days measured 48 hrs after last dose […]; format: functional, organism-based; summary of the method: as §4
[18] = system: Mus musculus; experiment: Inhibition of PTEN expression in Balb/C mouse adipose tissue assessed as increase in mRNA levels at 2.5 to 12.5 mg/kg, ip administered BID for 5 days measured 48 hrs after last dose by […]; format: functional, organism-based; summary of the method: as §4
[19] = system: Mus musculus; experiment: Acute toxicity in Balb/C mouse assessed as change in body weight at 2.5 to 12.5 mg/kg, ip administered BID for 5 days measured 48 hrs after last dose; format: organism-based; design: dose 2.5-12.5 mg/kg, route intraperitoneal; details: in vivo; summary of the method: as §3

Row | concentration at 48 h [4] | concentration at 48 h [5] | concentration at 48 h [13] | SMILES | Activity [1] | Activity [2] | Activity [3] | Activity [6] | Activity [7] | Activity [8] | inhibition [9] | inhibition [10] | Activity [11] | Activity [12] | Activity [14] | Activity [15] | Activity [16] | Activity [17] | Activity [18] | Activity [19]
1 | 4 µM | 28 µM | 355 µM | Cc1cn(CC(=O)N(CCNC(=O)CN(CCNC(=O)[C@H](CCCCN)N(CCNC(=O)[C@H](CCCCN)NC(=O)[C@@H](N)CCCCN)C(=O)Cn2cc(C)c(=O)[nH]c2=O)C(=O)Cn2ccc(N)nc2=O)CC(=O)NCCN(CC(=O)NCCN(CC(=O)NCCN(CC(=O)NCCN(CC(=O)NCCN(CC(=O)NCCN(CC(=O)NCCN(CC(=O)NCCN(CC(=O)NCCN(CC(=O)NCCN(CC(=O)NCCN(CC(=O)NCCN(CC(=O)NCCN(CC(=O)N[C@@H](CCCCN)C(N)=O)C(=O)Cn2cnc3c(N)ncnc32)C(=O)Cn2ccc(N)nc2=O)C(=O)Cn2cnc3c(N)ncnc32)C(=O)Cn2cc(C)c(=O)[nH]c2=O)C(=O)Cn2ccc(N)nc2=O)C(=O)Cn2cc(C)c(=O)[nH]c2=O)C(=O)Cn2cnc3c(N)ncnc32)C(=O)Cn2ccc(N)nc2=O)C(=O)Cn2cnc3c(N)ncnc32)C(=O)Cn2ccc(N)nc2=O)C(=O)Cn2cnc3c(=O)[nH]c(N)nc32)C(=O)Cn2cnc3c(N)ncnc32)C(=O)Cn2ccc(N)nc2=O)c(=O)[nH]c1=O | Non-toxic | Non-toxic | Non-toxic | Non-toxic | Non-toxic | Non-toxic | inactive | inactive | inactive | Non-toxic |  |  |  |  |  | 
2 |  |  |  | Cc1cn(CC(=O)N(CCNC(=O)CN(CCNC(=O)[C@H](CCCNC(=N)N)N(CCNC(=O)[C@H](CCCNC(=N)N)NC(=O)[C@H](CCCCNC(=N)N)NC(=O)[C@H](Cc2ccccc2)NC(=O)[C@H](CCCCNC(=N)N)NC(=O)[C@H](CCCCNC(=N)N)NC(=O)[C@H](CCCCNC(=N)N)NC(=O)[C@H](C)NC(=O)[C@H](CCCNC(=N)N)NC(=O)[C@H](CCCCNC(=N)N)NC(=O)[C@H](Cc2ccccc2)NC(=O)[C@H](C)NC(=O)[C@H](CCCNC(=N)N)NC(=O)[C@H](CCCCNC(=N)N)NC(=O)CN)C(=O)Cn2cc(C)c(=O)[nH]c2=O)C(=O)Cn2ccc(N)nc2=O)CC(=O)NCCN(CC(=O)NCCN(CC(=O)NCCN(CC(=O)NCCN(CC(=O)NCCN(CC(=O)NCCN(CC(=O)NCCN(CC(=O)NCCN(CC(=O)NCCN(CC(=O)NCCN(CC(=O)NCCN(CC(=O)NCCN(CC(=O)NCCN(CC(=O)N[C@@H](CCCCN)C(N)=O)C(=O)Cn2cnc3c(N)ncnc32)C(=O)Cn2ccc(N)nc2=O)C(=O)Cn2cnc3c(N)ncnc32)C(=O)Cn2cc(C)c(=O)[nH]c2=O)C(=O)Cn2ccc(N)nc2=O)C(=O)Cn2cc(C)c(=O)[nH]c2=O)C(=O)Cn2cnc3c(N)ncnc32)C(=O)Cn2ccc(N)nc2=O)C(=O)Cn2cnc3c(N)ncnc32)C(=O)Cn2ccc(N)nc2=O)C(=O)Cn2cnc3c(=O)[nH]c(N)nc32)C(=O)Cn2cnc3c(N)ncnc32)C(=O)Cn2ccc(N)nc2=O)c(=O)[nH]c1=O |  |  |  |  |  |  |  |  |  |  | Non-toxic | Non-toxic | inactive | inactive | inactive | Non-toxic
